# Assay results from article PMC5039020 (Journal of Alzheimer's disease : JAD, 2013).
# “Also recorded” adds a separate entry of the source. Like-named read-outs stand apart in the source and are kept apart here.
# Assays:
# extracellular Aβ42 = test: Extracellular Aβ42 ELISA capture assay in N2a-AβPP695 cell supernatants; assay type: cell-based; conditions: for effect on Aftin-5 induced extracellular Aβ42 production: N2a-AβPP695, compound together with 100 μM Aftin-5, 18 h; for effect on extracellular Aβ42 level/production: N2a-AβPP695, compound alone, various concentrations
# [1] = test system: KinomeScan panel of 402/442 kinases; conditions: 402 kinases; cited from earlier work
# N2a-AβPP695 = test: Cell viability, MTS assay, N2a-AβPP695; assay type: cell-based; conditions: for IC50: read-out: IC50, cell viability (MTS assay), N2a-AβPP695, viability assessed 24 h later
# HT22 = test: Cell viability, MTS assay, HT22; assay type: cell-based; conditions: read-out: IC50, cell viability (MTS assay); HT22, viability assessed 24 h later
# Outline: (§1)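 Each line was exposed to increasing concentrations of test compound, and viability was read 24 h later by MTS. 20 μL MTS reagent per 100 μL medium, 3 h at 37°C, 5% CO₂. Absorbance read at 490 and 630 nm. IC50 derived from dose-response curves.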
# SH-SY5Y = test: Cell viability, MTS assay, SH-SY5Y; assay type: cell-based; conditions: read-out: IC50, cell viability (MTS assay), viability assessed 24 h later
# N2a = test: Cell viability, MTS assay, N2a; assay type: cell-based; conditions: read-out: IC50, cell viability (MTS assay), viability assessed 24 h later
# Outline: as §1
# [2] = test system: KinomeScan panel of 402/442 kinases; test: KinomeScan panel; assay type: binding; conditions: 10 μM
# extracellular Aβ38 = test: Extracellular Aβ38 ELISA capture assay in N2a-AβPP695 cell supernatants; assay type: cell-based; conditions: for IC50: read-out: IC50 Aβ38, N2a-AβPP695, GSI added 1 h before 100 μM Aftin-5, 18 h; for effect on extracellular Aβ38 level: N2a-AβPP695, compound alone, various concentrations
# Animal toxicity = assay type: in vivo; conditions: per os doses up to 150 mg/kg daily for 20 days; data not shown
# [3] = test system: intracellular Aβ38, Aβ40, and Aβ42; test: Intracellular amyloids ELISA capture assay in N2a-AβPP695 cells; assay type: cell-based
# Outline: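 2 × 10⁶ N2a-AβPP695 cells per T25 flask in 0.5% FBS medium overnight, then treated for 18 h. Cells washed, scraped into PBS with protease inhibitors, pelleted, lysed in 1% Nonidet P-40, sonicated, and spun at 14,000 rpm for 15 min at 4°C. Lysate supernatant assayed by 6E10-capture sandwich ELISA with biotinylated Aβ38, Aβ40 or Aβ42 antibodies. Values expressed as fold over untreated cells.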
# extracellular Aβ40 = test: Extracellular Aβ40 ELISA capture assay in N2a-AβPP695 cell supernatants; assay type: cell-based; conditions: for IC50: read-out: IC50 Aβ40, N2a-AβPP695, GSI added 1 h before 100 μM Aftin-5, 18 h; for effect on extracellular Aβ40 in Aftin-5 treated cells: N2a-AβPP695, compound together with 100 μM Aftin-5, 18 h; for effect on extracellular Aβ40 level/production: N2a-AβPP695, compound alone, various concentrations
# [4] = test system: mitochondria isolated from N2a-AβPP695 cells; test: Electron microscopy, ultrastructure of isolated mitochondria; conditions: 100 μM Aftin-5; 50 μM Calcium; 50 μM Calcium + CsA
# N2a-AβPP695 cells [5] = test: Autophagy assessment, counting of LC3 foci by immunofluorescence; assay type: cell-based
# Outline: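 Cells grown on glass coverslips, fixed in 4% paraformaldehyde, permeabilised with 50 μM digitonin, and stained with a monoclonal anti-LC3 antibody. Images taken with a 40× NA 0.85 objective. LC3 foci counted automatically by image analysis.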
# N2a-AβPP695 cells [6] = test: Mitochondrial parameters in cultured cells; assay type: cell-based
# N2a-AβPP695 cells [7] = test: Electron microscopy, ultrastructure of mitochondria within cells; assay type: cell-based
# [8] = N2a-AβPP695, dose-response, 18 h
compound,measurement,setting,value
Cn1cnc(N)c2ncnc1-2 [3-methyladenine],effect on Aftin-5 induced extracellular Aβ42 production,extracellular Aβ42,did not interfere
"CN(C)c1ncnc2nc[nH]c12 [Aftin N6DA, N6-dimethylaminopurine]",effect on extracellular Aβ42 level/production,extracellular Aβ42; 18 h,inactive
"CCC(CO)Nc1nc(N(C)Cc2ccccc2)c2ncn(C(C)C)c2n1 (centres unmarked) [Aftin-4, N^6-methyl-roscovitine]",interaction with kinases (KinomeScan),[1],no significant interaction
same,effect on extracellular Aβ42 level/production,extracellular Aβ42; 18 h,bell-shaped
same,IC50,N2a-AβPP695,90 µM
same,IC50,HT22,74 µM
same,IC50,SH-SY5Y,106 µM
same,IC50,N2a,100 µM
CC[C@H](CO)Nc1nc(N(C)c2ccccc2)c2ncn(C(C)C)c2n1 [Aftin-5],interaction with kinases (KinomeScan),[2],no interaction with any of the kinases
same,decrease of Aβ38 level,extracellular Aβ38; [8],> 70%
same,animal toxicity,Animal toxicity,little
same,"effect on levels of intracellular Aβ38, Aβ40, and Aβ42","[3]; N2a-AβPP695, 100 μM Aftin-5, 18 h",did not modify
same,maximum increase of Aβ40 level,extracellular Aβ40; [8],40%
same,time after addition at which Aβ42 production reached a plateau,"extracellular Aβ42; N2a-AβPP695, 100 μM Aftin-5",about 12 h
same,effect on extracellular Aβ42 level/production,extracellular Aβ42; 18 h,linear up to the highest dose tested
same,increase of Aβ42 production (up to),extracellular Aβ42; [8],> 900%
same,"ultrastructure of isolated mitochondria (swelling, cristae remodeling)",[4],did not induce any swelling or cristae remodeling
same,IC50,N2a-AβPP695,150 µM
same,cytotoxic effects on cells,"N2a-AβPP695; up to 100 μM, or longest exposure 6 days, data not shown",did not show any cytotoxic effects; also recorded: little cell toxicity
same,effect on rapamycin-induced autophagy,N2a-AβPP695 cells [5],Neither Aftin-5 nor its inactive analog compound (2) impaired rapamycin-induced autophagy
same,IC50,HT22,194 µM
same,IC50,SH-SY5Y,180 µM
same,IC50,N2a,178 µM
same,"mitochondrial parameters at the cellular level, control vs treated cells",N2a-AβPP695 cells [6],essentially undistinguishable
same,global respiration functions,N2a-AβPP695 cells [6]; 24 h,slight inhibition
same,"ultrastructure of mitochondria within cells, 6 h","N2a-AβPP695 cells [7]; 100 μM, 6 h",little detectable effects
same,"ultrastructure of mitochondria within cells, 24 h","N2a-AβPP695 cells [7]; 100 μM, 24 h, reversible upon washing",partial mitochondrial swelling without disruption of cristae
C[C@H](c1ccc(F)cc1CCCC(=O)O)N(c1cc(F)ccc1F)S(=O)(=O)c1ccc(Cl)cc1 [BMS 299897],IC50,extracellular Aβ38,0.088 µM
same,IC50,extracellular Aβ40,0.056 µM
C[C@H](NC(=O)Cc1cc(F)cc(F)c1)C(=O)NC(C(=O)OC(C)(C)C)c1ccccc1 (some centres unmarked) [DAPT],effect on extracellular Aβ38 / Aftin-5 induced Aβ38 down-regulation,"extracellular Aβ38; N2a-AβPP695, compound together with 100 μM Aftin-5, 18 h",down-regulated
same,IC50,extracellular Aβ38,0.112 µM
same,effect on levels of intracellular amyloids,"[3]; N2a-AβPP695, 1 μM compound in presence of 100 μM Aftin-5, 18 h",but not that of intracellular amyloids
same,effect on extracellular Aβ40 in Aftin-5 treated cells,extracellular Aβ40,down-regulated
same,IC50,extracellular Aβ40,0.062 µM
same,effect on Aftin-5 induced extracellular Aβ42 production,extracellular Aβ42,down-regulated
[Ca+2] [calcium],"ultrastructure of isolated mitochondria (swelling, cristae remodeling)",[4],strong swelling
C[C@H](CS)C(=O)N1CCC[C@H]1C(=O)O [captopril],effect on extracellular Aβ38 level,extracellular Aβ38; 18 h,no effects
same,effect on extracellular Aβ40 level/production,extracellular Aβ40; 18 h,no effects
same,effect on extracellular Aβ42 level/production,extracellular Aβ42; 18 h,no effects
CN(Cc1ccccc1)c1nc(N)nc2[nH]cnc12 [compound (2)],effect on extracellular Aβ42 level/production,extracellular Aβ42; 18 h,inactive
same,effect on rapamycin-induced autophagy,N2a-AβPP695 cells [5],Neither Aftin-5 nor its inactive analog compound (2) impaired rapamycin-induced autophagy
COc1cccc2c1C(=O)c1c(O)c3c(c(O)c1C2=O)C[C@@](O)(C(=O)CO)C[C@@H]3O[C@H]1C[C@H](N)[C@H](O)[C@H](C)O1 [doxorubicin],"ultrastructure of mitochondria within cells, positive control",N2a-AβPP695 cells [7]; 5 μM doxorubicin,altered the structure of cristae and induced cell death
CC(C)C[C@H](NP(=O)(O)O[C@@H]1O[C@@H](C)[C@H](O)[C@@H](O)[C@H]1O)C(=O)N[C@@H](Cc1c[nH]c2ccccc12)C(=O)O [phosphoramidon],effect on extracellular Aβ38 level,extracellular Aβ38; 18 h,no effects
same,effect on extracellular Aβ40 level/production,extracellular Aβ40; 18 h,no effects
same,effect on extracellular Aβ42 level/production,extracellular Aβ42; 18 h,no effects
C[C@H](N[C@@H](CCc1ccccc1)C(=O)O)C(=O)N1Cc2ccccc2C[C@H]1C(=O)O [quinaprilat],effect on extracellular Aβ38 level,extracellular Aβ38; 18 h,no effects
same,effect on extracellular Aβ40 level/production,extracellular Aβ40; 18 h,no effects
same,effect on extracellular Aβ42 level/production,extracellular Aβ42; 18 h,no effects
CO[C@H]1C[C@@H]2CC[C@@H](C)[C@@](O)(O2)C(=O)C(=O)N2CCCC[C@H]2C(=O)O[C@H]([C@H](C)C[C@@H]2CC[C@@H](O)[C@H](OC)C2)CC(=O)[C@H](C)/C=C(\C)[C@@H](O)[C@@H](OC)C(=O)[C@H](C)C[C@H](C)/C=C/C=C/C=C/1C [rapamycin],effect on Aftin-5 induced extracellular Aβ42 production,extracellular Aβ42,did not prevent
same,"autophagy, LC3 foci, compound alone",N2a-AβPP695 cells [5],accumulation of LC3 foci
"CC[C@H](CO)Nc1nc(NCc2ccccc2)c2ncn(C(C)C)c2n1 [roscovitine, (R)-Roscovitine]",effect on extracellular Aβ42 level/production,extracellular Aβ42; 18 h,little effect
O=C(O)CNC(=O)C(CS)Cc1ccccc1 (centres unmarked) [thiorphan],effect on extracellular Aβ38 level,extracellular Aβ38; 18 h,no effects
same,effect on extracellular Aβ40 level/production,extracellular Aβ40; 18 h,no effects
same,effect on extracellular Aβ42 level/production,extracellular Aβ42; 18 h,no effects
β-secretase inhibitor IV,effect on extracellular Aβ40 in Aftin-5 treated cells,extracellular Aβ40,inhibited production
same,effect on Aftin-5 induced extracellular Aβ42 production,extracellular Aβ42,inhibited production
